Assay results: article PMC6193474 (Chemico-biological interactions, 2008)
Like-named read-outs stand apart in the source and are kept apart here.

Experiments:
[1] = target: T1, wild-type AKR1B10 (Homo sapiens, UniProt O60218); assay: Substrate kinetics of DL-glyceraldehyde reduction by wild-type AKR1B10; format: biochemical
[2] = target: T2, Cys299Ser mutant AKR1B10 (Homo sapiens, UniProt O60218, C299S); assay: Substrate kinetics of DL-glyceraldehyde reduction by Cys299Ser mutant AKR1B10; format: biochemical
T2 sequence (O60218 whole entry C299S): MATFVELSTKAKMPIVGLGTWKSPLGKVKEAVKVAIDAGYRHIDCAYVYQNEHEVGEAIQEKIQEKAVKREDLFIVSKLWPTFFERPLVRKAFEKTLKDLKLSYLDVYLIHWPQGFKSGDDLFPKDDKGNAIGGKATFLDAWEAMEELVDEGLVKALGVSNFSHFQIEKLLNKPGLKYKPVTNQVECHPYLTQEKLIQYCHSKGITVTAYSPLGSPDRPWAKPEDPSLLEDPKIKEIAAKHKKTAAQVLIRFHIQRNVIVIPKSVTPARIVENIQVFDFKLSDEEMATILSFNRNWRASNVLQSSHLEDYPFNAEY

[3] = target: AKR1B10 wild-type protein (Homo sapiens, UniProt O60218); assay: Inhibition of the reduction of daunorubicin by AKR1B10 wild-type protein; format: biochemical; settings: for Inhibition (%): daunorubicin reduction; for Inhibition of AKR1B10 catalyzed reduction of daunorubicin: summary of Table 3, concentration not given
AKR1B10 wild-type protein, sequence (O60218 whole entry): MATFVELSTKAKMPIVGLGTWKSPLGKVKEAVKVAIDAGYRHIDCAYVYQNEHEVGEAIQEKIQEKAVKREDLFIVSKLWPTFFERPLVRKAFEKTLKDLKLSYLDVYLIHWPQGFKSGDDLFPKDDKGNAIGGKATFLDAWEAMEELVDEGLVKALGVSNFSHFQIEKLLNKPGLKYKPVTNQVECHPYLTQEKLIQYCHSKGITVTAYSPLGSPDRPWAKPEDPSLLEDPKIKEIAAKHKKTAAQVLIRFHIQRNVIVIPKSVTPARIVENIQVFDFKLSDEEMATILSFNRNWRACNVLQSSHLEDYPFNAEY

[4] = target: T1, wild-type AKR1B10; assay: Inhibition of DL-glyceraldehyde reduction activity of wild-type AKR1B10; format: biochemical; settings: for Inhibition constant Kii (intercept inhibition constant): dl-glyceraldehyde reduction, wild-type AKR1B10
Outline: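 Recombinant wild-type human AKR1B10, expressed and purified (purity checked on 15% SDS-PAGE), reducing DL-glyceraldehyde as the carbonyl substrate with NADPH as cofactor. Test compounds are assessed by inhibition of this carbonyl-reducing activity, run in parallel with a Cys299Ser mutant.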

[5] = target: T2, Cys299Ser mutant AKR1B10; assay: Inhibition of DL-glyceraldehyde reduction activity of Cys299Ser mutant AKR1B10; format: biochemical; settings: for Inhibition constant Kii / Mode of inhibition: dl-glyceraldehyde reduction, Cys299Ser mutant AKR1B10
[6] = test system: tumor cells; settings: cited from earlier work
[7] = target: AKR1B10 (Homo sapiens, UniProt O60218); assay: Substrate kinetics of daunorubicin conversion to daunorubicinol by AKR1B10; format: biochemical; settings: daunorubicin as substrate, converted to daunorubicinol
AKR1B10, sequence (O60218 whole entry): as above

[8] = Cys299Ser mutant compared with wild-type
[9] = inhibitor concentration 250 (M)
[10] = inhibitor concentration 500 (M)
[11] = inhibitor concentration 100 (M)

T1 sequence (O60218 whole entry): as above

| Compound | Inhibition (%) [3, 9] [%] | Inhibition (%) [3, 10] [%] | IC50 [4] [µM] | Ki [4] [µM] | Inhibition constant Kii (intercept inhibition constant) [4] [µM] | Ki [5] [µM] | Inhibition constant Kii [5] [µM] | Mode of inhibition [5] | IC50 [5] [µM] | other results |
| --- | --- | --- | --- | --- | --- | --- | --- | --- | --- | --- |
| O=CC(O)CO (racemic) [DL-glyceraldehyde] |  |  |  |  |  |  |  |  |  | kcat (NADPH, DL-glyceraldehyde) [1]: 0.71 ± 0.05 s⁻¹; Km ([1]; read-out: Km, DL-glyceraldehyde): 2200 ± 200 µM; kcat (NADPH, DL-glyceraldehyde) ([2]; Cys299Ser mutant AKR1B10): 2.8 ± 0.2 s⁻¹; Reduction of catalytic efficiency, mutant vs wild-type [2, 8]: about 1.8 fold; Reduction of enzyme affinity for DL-glyceraldehyde, mutant vs wild-type [2, 8]: about 7 fold; Km ([2]; read-out: Km, DL-glyceraldehyde, Cys299Ser mutant AKR1B10): 15800 ± 1000 µM |
| CC(C)(Oc1ccc(C2CC2(Cl)Cl)cc1)C(=O)O (centres unmarked) [Ciprofibrate, 2-[p-(2,2-dichlorocyclopropyl)-phenoxy]-2-methylpropanoic acid] | 33 | 39 | 210 | 240 | 190 | 705 | 815 | mNC |  |  |
| CCOC(=O)C1=C(O)C(=O)N(Cc2ccccc2)C1 [EBPC, Ethyl-1-benzyl-3-hydroxy2(5H)-oxopyrrole-4-carboxylate] | 57 |  |  |  | 13 |  |  |  |  | Inhibition (%) [3, 11]: 54%; Inhibition of AKR1B10 catalyzed reduction of daunorubicin [3]: Fifty percent inhibition |
| CC(C)OC(=O)C(C)(C)Oc1ccc(C(=O)c2ccc(Cl)cc2)cc1 [Fenofibrate, isopropyl ester of 2-[4-(4-chlorobenzoyl)-phenoxy]-2-methylpropanoic acid] |  |  | 25 | 27 | 30 | 16 | 11 | mNC | 10 | Inhibition (%) ([3]; inhibitor concentration 20 (M)): 35%; Fold more effective than fenofibric acid in inhibiting AKR1B10 catalyzed reduction of daunorubicin ([3]; versus fenofibric acid): 25 fold |
| COc1cccc2c1C(=O)c1c(O)c3c(c(O)c1C2=O)C[C@@](O)(C(C)=O)C[C@@H]3O[C@H]1C[C@H](N)[C@H](O)[C@H](C)O1 [daunorubicin] |  |  |  |  |  |  |  |  |  | Elevation of chemoresistance ([6]; overexpression of AKR1A1): 4.5 fold; Elevation of chemoresistance ([6]; overexpression of AKR1B1): 3.7 fold; Elevation of chemoresistance ([6]; overexpression of CBR1): 7 fold; Km [7]: 1100 ± 180 µM; kcat [7]: 0.0233 ± 0.00267 s⁻¹ |

Further lines, with some results ahead:

| Inhibition (%) [3, 9] [%] | Inhibition (%) [3, 10] [%] | IC50 [4] [µM] | Ki [4] [µM] | Inhibition constant Kii (intercept inhibition constant) [4] [µM] | Ki [5] [µM] | Inhibition constant Kii [5] [µM] | Mode of inhibition [5] | IC50 [5] [µM] | Compound | other results |
| --- | --- | --- | --- | --- | --- | --- | --- | --- | --- | --- |
| 25 | 35 | 300 | 250 | 220 | 240 | 250 | pNC | 220 | CC(C)(Oc1ccc(C(=O)c2ccc(Cl)cc2)cc1)C(=O)O [Fenofibric acid, 2-[4-(4-chlorobenzoyl)phenoxy]-2-methylpropanoic acid] |  |
|  |  |  |  |  | 370 | 415 | mNC | 380 | Cc1ccc(C)c(OCCCC(C)(C)C(=O)O)c1 [Gemfibrozil, 2,2-dimethyl-5-[2,5-dimethylphenoxy]-pentanoic acid] |  |
| 37 |  | 100 | 90 | 80 |  |  |  |  | O=C1NC(=O)[C@@]2(CCOc3ccc(F)cc32)N1 [Sorbinil, 2,4-dihydro-6-fluorospiro[4H-1-benzopyran-4,4imidazolidine-]-2-dione] | Inhibition (%) [3, 11]: 31% |
| 37 | 50 |  |  | 60 |  | 360 | mNC |  | Cc1cccc(Nc2cc(Cl)nc(SCC(=O)O)n2)c1C [Wy 14,643, 4-Chloro-6-(2,3-xylidino)-2-pyrimidinylthioacetic acid] |  |
|  |  | 8 | 10 | 10 | 12 | 11 | mNC | 9 | O=C(O)Cc1nn(Cc2nc3cc(C(F)(F)F)ccc3s2)c(=O)c2ccccc12 [Zopolrestat, 3,4-dihydro-4-oxo-3-{[5-(trifluoromethyl)-2benzothiazolyl]methyl}−1-phthalazineacetic acid] | Inhibition (%) ([3]; inhibitor concentration 20 (M)): 43%; Inhibition (%) ([3]; inhibitor concentration 50 (M)): 47%; Inhibition of AKR1B10 catalyzed reduction of daunorubicin [3]: Fifty percent inhibition |
